Experimental findings from ChEMBL document CHEMBL1629603, “Voriconazole increases while itraconazole decreases plasma meloxicam concentrations” (Antimicrob Agents Chemother, 2009) are described below.

Data set [1] has as its system Homo sapiens. The data set can be described thus: Toxicity in human assessed as altered color vision changes at 400 mg, po every 12 hrs for 1 day and 200, po mg every 12 hrs for one additional day. The data set is classed as organism-based. Particulars: in vivo.
For data set [2], the system named is Homo sapiens. In words: Toxicity in human assessed as photophobia at 400 mg, po every 12 hrs for 1 day and 200, po mg every 12 hrs for one additional day. The data set is classed as organism-based. The settings on record: in vivo.
Data set [3] concerns Plasma. In words: Fraction unbound in human at 15 mg, po pretreated with voriconazole at 400 mg, po every 12 hrs for 1 day and 200, po mg every 12 hrs for one additional day. The settings on record: in vivo. The data set is classed as ADME, organism-based. A digest of the protocol: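 Healthy volunteers, open-label randomized crossover; 15 mg oral meloxicam given fasted 1 h after the last voriconazole dose. Plasma drawn 5 h post-dose; 1 ml ultrafiltered (YM30 filter, 1,200 x g, 25°C, 30 min). Unbound meloxicam measured by LC-MS/MS (positive ion, piroxicam internal standard; standards 0.5–50 ng/ml), all samples in one run.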

In data set [4] the test system is Homo sapiens. The data set can be described thus: Inhibition of TxB2 production in human blood at 15 mg, po after 5 hrs by enzyme immunoassay pretreated with voriconazole at 400 mg, po every 12 hrs for 1 day and 200, po mg every 12 hrs for one additional day. The data set is classed as functional. A digest of the protocol: (§1)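 Design: 12 healthy males, Latin-square three-phase crossover, 4-week washout; 15 mg oral meloxicam given fasted 1 h after the last voriconazole dose. Blood taken before and at 5, 8, 12, 24, 48 h into glass tubes without anticoagulant, clotted 1 h at 37°C. Serum TxB2 measured by enzyme immunoassay. Reported as percent decrease versus each subject's own baseline.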

Data set [5] relates to Homo sapiens. In words: Inhibition of TxB2 production in human blood at 15 mg, po after 8 hrs by enzyme immunoassay pretreated with voriconazole at 400 mg, po every 12 hrs for 1 day and 200, po mg every 12 hrs for one additional day. The data set is classed as functional. The method in brief: as §1
For data set [6], the system named is Homo sapiens. The data set can be described thus: Inhibition of TxB2 production in human blood at 15 mg, po after 12 hrs by enzyme immunoassay pretreated with voriconazole at 400 mg, po every 12 hrs for 1 day and 200, po mg every 12 hrs for one additional day. The class given is functional. The method in brief:
as §1

The test system of data set [7] is Homo sapiens. The data set can be described thus: Inhibition of TxB2 production in human blood at 15 mg, po after 24 hrs by enzyme immunoassay pretreated with voriconazole at 400 mg, po every 12 hrs for 1 day and 200, po mg every 12 hrs for one additional day. The data set is classed as functional. The method in brief:
as §1

Data set [8] has as its system Homo sapiens. In words: Inhibition of TxB2 production in human blood at 15 mg, po after 48 hrs by enzyme immunoassay pretreated with voriconazole at 400 mg, po every 12 hrs for 1 day and 200, po mg every 12 hrs for one additional day. The data set is classed as functional. The method in brief: as §1
Data set [9] deals with Homo sapiens. In words: Inhibition of TxB2 production in human blood at 15 mg, po after 48 hrs by enzyme immunoassay pretreated with itraconazole at 200 mg, po qd for 4 days. The data set is classed as functional. The method in brief:
(§2)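 Ex vivo COX-1 index in healthy volunteers. Blood drawn without anticoagulant before and 5, 8, 12, 24, 48 h after the single oral dose, then clotted 1 h at 37°C. Serum TxB2 measured by enzyme immunoassay. Percent decrease calculated against each subject's own predose baseline, within a crossover with control or azole-pretreated phases.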

The subject of data set [10] is Plasma. The data set can be described thus: Fraction unbound in human plasma at 15 mg, po. Particulars: in vivo. The class given is ADME, organism-based. The method in brief:
(§3)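 Plasma drawn 5 h after the single oral dose in each crossover phase (control, voriconazole 400 mg q12h day 1 then 200 mg q12h day 2, or itraconazole 200 mg daily for 4 days, last azole dose 1 h before). Ultrafiltered through a YM30 membrane at 1,200 x g, 25°C, 30 min. Free drug by LC-MS/MS; bound fraction derived from free versus total.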

Data set [11] relates to Homo sapiens. In words: Inhibition of TxB2 production in human blood at 15 mg, po measured up to 48 hrs by enzyme immunoassay pretreated with itraconazole at 200 mg, po qd for 4 days. The data set is classed as functional, organism-based. A digest of the protocol: as §2
The nature of data set [12]: AUC (0 to 72 hrs) in human at 15 mg, po. The class given is ADME, organism-based. On the set-up: dose 15 mg, time < 72 hr, route oral. The settings on record: plasma. The method in brief: (§4)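 Healthy male volunteers (n=12), randomized three-phase Latin-square crossover with 4-week washout; single oral dose after overnight fast, lunch at 4 h. Venous plasma sampled predose and 1–72 h, stored –70°C; total drug by LC-MS/MS (piroxicam internal standard). Cmax and Tmax read directly from concentration data; AUC0-72 by linear (rising) / log (descending) trapezoidal rule.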

The nature of data set [13]: Cmax in human at 15 mg, po. The class given is ADME, organism-based. On the set-up: dose 15 mg, route oral. Particulars: in vivo. A digest of the protocol:
as §4

A short description of data set [14]: Tmax in human at 15 mg, po. The class given is ADME, organism-based. The settings on record: in vivo. A digest of the protocol: as §4
Data set [15] can be described thus: Protein binding in human plasma at 15 mg, po after 5 hrs. The data set is classed as ADME, organism-based. The settings on record: read-out: PPB (converted). A digest of the protocol:
as §3

Data set [16] in a line: Protein binding in human at 15 mg, po pretreated with voriconazole at 400 mg, po every 12 hrs for 1 day and 200, po mg every 12 hrs for one additional day measured after 5 hrs last post dose. The class given is ADME, organism-based. The settings on record: plasma, read-out: PPB (converted). The method in brief: as §3
Data set [17] can be described thus: Protein binding in human at 15 mg, po pretreated with itraconazole at 200 mg, po qd for 4 days measured after 5 hrs last post dose. The class given is ADME, organism-based. Particulars: plasma, read-out: PPB (converted). A digest of the protocol: as §3
Data set [18] concerns Homo sapiens. The data set can be described thus: Inhibition of TxB2 production in human blood at 15 mg, po after 5 hrs by enzyme immunoassay. The data set is classed as functional. The method in brief:
as §2

In data set [19] the test system is Homo sapiens. The data set can be described thus: Inhibition of TxB2 production in human blood at 15 mg, po after 8 hrs by enzyme immunoassay. The class given is functional. The method in brief: as §2
The test system of data set [20] is Homo sapiens. In words: Inhibition of TxB2 production in human blood at 15 mg, po after 12 hrs by enzyme immunoassay. The data set is classed as functional. The method in brief:
as §2

In data set [21] the test system is Homo sapiens. In words: Inhibition of TxB2 production in human blood at 15 mg, po after 24 hrs by enzyme immunoassay. The class given is functional. The method in brief: as §2
Data set [22] deals with Homo sapiens. In words: Inhibition of TxB2 production in human blood at 15 mg, po after 48 hrs by enzyme immunoassay. The class given is functional. A digest of the protocol:
as §2

The test system of data set [23] is Plasma. The data set can be described thus: Fraction unbound in human at 15 mg, po pretreated with itraconazole at 200 mg, po qd for 4 days. The data set is classed as ADME, organism-based. The settings on record: in vivo, 96 h. A digest of the protocol:
as §3

Calls of active or inactive are those of the source. The rule behind the calls is not given here.

As to `C[C@@H](c1ncncc1F)[C@](O)(Cn1cncn1)c1ccc(F)cc1F` [VORICONAZOLE], the Activity entry in data set [1] and in [2] was “Toxic” each time. Moreover, in data set [3], the Fu is given as 0.17%. Further, the “inhibition (INH)” value in data set [4] is 37%; in data set [5], 46%; in data set [6], 49%; in [7] it was 31%; in data set [8], 14%.
For the compound `Cc1cnc(NC(=O)C2=C(O)c3ccccc3S(=O)(=O)N2C)s1` [MELOXICAM], the “inhibition (INH)” value in data set [9] worked out at 29%; in data set [18], 30%; in data set [19], 37%; in data set [20], 56%; in [21], 28%; in data set [22] it was 25%. Besides, the Fu in [10] came out at 0.18%. Besides, the inhibition entry in data set [11] is “inactive”. Besides, the AUC(0-t) at 72 h in data set [12] was found to be 32400 ng·h/mL. In [13], this compound displayed a Cmax of 1250 ng/mL. Besides, the Tmax in data set [14] is 4 h. In addition, the fraction unbound at 5 h in data set [15] was 0.0017; in data set [16], 0.0017; in data set [17], 0.0018.
Consider `CCC(C)n1ncn(-c2ccc(N3CCN(c4ccc(OCC5COC(Cn6cncn6)(c6ccc(Cl)cc6Cl)O5)cc4)CC3)cc2)c1=O` (stereo not drawn) [ITRACONAZOLE], for which the Fu in [23] is 0.18%.
